Measured values from ChEMBL document CHEMBL1681757, “Discovery of potent dipeptidyl peptidase IV inhibitors derived from β-aminoamides bearing substituted [1,2,3]-triazolopiperidines for the treatment of type 2 diabetes” (Bioorg Med Chem Lett, 2011).

What was measured:
[1] = Tmax in rat at 20 mg/kg, po; format: ADME, organism-based; parameters: dose 20 mg/kg, route oral; conditions: in vivo
How it was run: (§1)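 Healthy male rats (200–220 g), four per group, dosed orally at 20 mg/kg. Plasma exposure parameters derived: Cmax, Tmax, terminal half-life after oral dosing, and area under the concentration curve.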

[2] = Terminal half life in rat at 20 mg/kg, po; format: ADME, organism-based; parameters: dose 20 mg/kg, route oral; conditions: in vivo, read-out: beta t1/2 (converted); how it was run: as §1
[3] = AUC (0 to t) in rat at 20 mg/kg, po; format: ADME, organism-based; parameters: dose 20 mg/kg, route oral; conditions: plasma; how it was run: as §1
[4] = Cmax in rat at 20 mg/kg, po; format: ADME, organism-based; parameters: dose 20 mg/kg, route oral; conditions: in vivo; how it was run: as §1
Mus musculus [5] = species on record: Mus musculus; experiment: animal or person; conditions: ICR, Blood, po, 1 h, read-out: INH
Mus musculus [6] = species on record: Mus musculus; experiment: animal or person; conditions: ICR, Blood, po, 1 h, read-out: INH; remark: listed apart in the source

Tmax [1] | half-life [2] | AUC(0-t) [3] | Cmax [4] | Compound | inhibition in vivo at 3 mg/kg (Mus musculus [5]) | inhibition in vivo at 10 mg/kg (Mus musculus [6])
0.63 h | 2.23 h | 871 ng·h/mL | 231 ng/mL | Cl.NC(=O)c1nnn2c1CN(C(=O)C[C@H](N)Cc1cc(F)c(F)cc1F)CC2 |  | 
0.38 h | 2.18 h | 1130 ng·h/mL | 600 ng/mL | Cl.N[C@@H](CC(=O)N1CCn2nnc(-c3ccc(C(=O)O)cc3)c2C1)Cc1cc(F)c(F)cc1F |  | 
1 h | 2.27 h | 2520 ng·h/mL | 695 ng/mL | Cl.N[C@@H](CC(=O)N1CCn2nnc(C(F)F)c2C1)Cc1cc(F)c(F)cc1F |  | 
1 h | 1.87 h | 730 ng·h/mL | 255 ng/mL | Cl.N[C@@H](CC(=O)N1CCn2nnc(-c3ccco3)c2C1)Cc1cc(F)c(F)cc1F |  | 

Compound | Tmax [1] | half-life [2] | AUC(0-t) [3] | Cmax [4] | inhibition in vivo at 3 mg/kg (Mus musculus [5]) | inhibition in vivo at 10 mg/kg (Mus musculus [6])
N[C@@H](CC(=O)N1CCn2nnc(-c3cnco3)c2C1)Cc1cc(F)c(F)cc1F.O=C(O)/C=C/C(=O)O | 1.88 h | 1.35 h | 1640 ng·h/mL | 475 ng/mL |  | 
N[C@@H](CC(=O)N1CCn2nnc(-c3ccccn3)c2C1)Cc1cc(F)c(F)cc1F.O=C(O)/C=C/C(=O)O | 1.38 h | 2.67 h | 2510 ng·h/mL | 484 ng/mL |  | 
N[C@@H](CC(=O)N1CCn2nnc(C(F)(F)F)c2C1)Cc1cc(F)c(F)cc1F.O=C(O)/C=C/C(=O)O | 0.88 h | 2.53 h | 4560 ng·h/mL | 965 ng/mL | 19% | 27%
